Results on 48 sequences are retold here after the EternaBench riboswitch data.

The subject of the data set is MS2 coat protein. Put plainly: apparent Kd, MS2 coat protein; higher = weaker binding; RNA-MaP array; FMN 200 µM where present. The procedure, abridged:
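In 100 mM Tris-HCl pH 7.5, 80 mM KCl, 4 mM MgCl2, BSA, DTT, yeast tRNA and Tween-20, SNAP-549-labelled MS2 coat protein was titrated from 0.7 or 1.5 nM, doubling to 3 µM, over designs transcribed by stalled E. coli RNA polymerase on Illumina sequencing-chip clusters. This was done first without ligand, then with ligand held constant. After green signal was normalised to red-channel RNA signal and control-cluster median Fmax, the apparent Kd was taken as the median of filtered per-cluster binding-curve fits.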

Where [1] appears, read: designed as: OFF switch for flavin mononucleotide, no ligand.
The mark [2] stands for this setting: ligand present: flavin mononucleotide, designed as: OFF switch for flavin mononucleotide.
The mark [3] stands for this setting: designed as: ON switch for flavin mononucleotide, no ligand.
Setting [4] is: ligand present: flavin mononucleotide, designed as: ON switch for flavin mononucleotide.

In general, apparent Kd refers to a dissociation constant that holds for the conditions of the assay. Take “GCUAAGAAAGGAUAUACACCGGUGAGCCGCUGAUUUCAGCAACAUGAGGAUCACCCAUGUAGAAGGUUUAUGGG”: the “apparent Kd” value was found to be 367 nM under setting [1] and 110 nM under setting [2].

Take “UGUCGGAGCAGAGGAUAUACAUGAGGAUCACCCAUGUAAAUGAAAGAUAGCUCGAAACGAGCAAAGUAGAAGGCUGCUCCGACA”: the “apparent Kd” value by setting is: under setting [1], 14.9 nM; under setting [2], 24.7 nM.

With “GUCAUUAAACAGAAGGUGUAGUACAUGAGGAUCACCCAUGUAUAACUAACUAAAUUUGUAAUUAACAAGGAUAUGUACUAAUCG”, the “apparent Kd” value turned out to be 6.58 nM under setting [3] and 6.63 nM under setting [4].

Regarding “GUUAUAUUUAGUUCAUACUAUAUGAUAGAAGGUGAAAUAUAGACAUGAGGAUCACCCAUGUAAUUCAAGGAUAUGUAGUUACUC”, the “apparent Kd” value under setting [3] was found to be 29.9 nM and the “apparent Kd” value under setting [4] amounted to 21.5 nM.

Consider “CAACCGUUGCAGAAGGUUAAAUAAUUUCUCAUCUUGUUUACAUGAGGAUCACCCAUGUAUUUGUUGAAGGAUAUGCAAGUGUUG”, for which the “apparent Kd” value was found to be 8.58 nM under setting [1] and 8.21 nM under setting [2].

In the case of “UCAUCAGCGGGCGGGUCGGUUGGACAUGAGGAUCACCCAUGUAGAAGGACCGGUGGACUCCGCCGGUAGGAUAUACAUUUGGUG”, the “apparent Kd” value reads like this: under setting [1], 32.1 nM; under setting [2], 18.9 nM.

For the sequence “AAUACAAAUAGUCAGGAUAUCAAAAAUAAGACAUGAGGAUCACCCAUGUAAUAAGUAAAAGUAAAUGAGAAGGGACAGGGUGAAA”, the “apparent Kd” value is, setting by setting: under setting [3], 168 nM; under setting [4], 266 nM.

Consider “AUUAUAUUAGGAUAUUCGCUGUGGUACAUGAGGAUCACCCAUGUAUCUGCUUGUAUCAACGAAGAAGGAAUGUGUA”, for which the “apparent Kd” value is 15.5 nM under setting [1] and 16.8 nM under setting [2].

Consider “GGAAAGCGAGGAUAUACAUGAGGAUCACCCAUGUUAACAAACAAACAAACAAACAAAAGUAGAAGGCGCAAAAU”, for which the “apparent Kd” value runs as follows: under setting [1], 37 nM; under setting [2], 36.5 nM.

Turning to “CUCUUGUGAGGAUAUCAGUAGUAAAAAAAUAAAAUUACUACUGAGAAGGCACAUGAGGAUCACCCAUGUCUUUC”, the “apparent Kd” value reads like this: under setting [1], 211 nM; under setting [2], 158 nM.

With “UGGUACAUGGGAGGAUAUCCUCACAUGAGGAUCACCCAUGUAAAGAAUUAUAAGCCGAAAGGCAUGGAGAAGGCCCAUGUACCU”, the “apparent Kd” value under setting [3] was 87.6 nM and the “apparent Kd” value under setting [4] came to 16.2 nM.

For “AUGAGCUCGUCAGGAUAUACGUCACUGCGUCAGCAGUGUGGUAAGAUCACAUGAGGAUCACCCAUGUAGAAGGGACGAGCUGAU”, the “apparent Kd” value runs as follows: under setting [1], 14.6 nM; under setting [2], 307 nM.

“GGAUCGAGUGUGAGGAUAUGCUGGUCCUUGGAUCAGCAGAAGGCACAUGAGGAUCACCCAUGUGAAGACGAUCC”: the “apparent Kd” value runs as follows: under setting [1], 23.6 nM; under setting [2], 187 nM.

“CCAGAUAUGUGAGGAUAUAGAGUGGAAUACACUCUAGAAGGUAUGUGAAAACAUGAGGAUCACCCAUGUGAUUGAUUAUCUGGA”: the “apparent Kd” value reads like this: under setting [3], 28.2 nM; under setting [4], 27.3 nM.

For the sequence “GGAGCCGGCACCGAGGAUAUUCAUAUUAAAACAUGAGGAUCACCCAUGUAGGCCAGAAGGCUUUGGGAGAAGGCGGAUCGGCUCG”, the “apparent Kd” value stood at 604 nM under setting [3] and 38.7 nM under setting [4].

Take “ACAUGGUAGUAGAAGGGUAUUACUUUAGAAUCAACCAUUAGUUUAUUUUAUACAGGAUAUGCUAACAUGAGGAUCACCCAUGUU”: the “apparent Kd” value stood at 10.4 nM under setting [1] and 8.25 nM under setting [2].

In the case of “CGUGCGUCGACAGGAUAUACAGAUUGGCUCCGGUACAUGAGGAUCACCCAUGUAGAAGGGUCACGCACGGUUAGUUCGUUAUUA”, the “apparent Kd” value reads like this: under setting [1], 8.88 nM; under setting [2], 40.9 nM.

Take “AAAUCUUACGAAGGAUAUACAAACAUGAGGAUCACCCAUGUGUGUUUCGUGUAACUGAAAUUCGGGUAGAAGGUCGUAGACAUA”: the “apparent Kd” value by setting is: under setting [1], 24.3 nM; under setting [2], 15 nM.

Consider “GGCACACAUGAGGAUCACCCAUGUGAGGAUAUGGUGCGAUCGUCGAAAGACGAUAGCACCAGAAGGCACAUGCC”, for which the “apparent Kd” value is, setting by setting: under setting [1], 18.2 nM; under setting [2], 39.5 nM.

Consider “CUUUUGUGAGGAUAUUAGUAGUAAAUAAAUAAAAUUACUAUUGAGAAGGCACAUGAGGAUCACCCAUGUUCCUC”, for which the “apparent Kd” value amounted to 31.4 nM under setting [1] and 182 nM under setting [2].

Consider “GCAUUGAGUGUGAGGAUAUGCUGGUCCUUGGAUCAGCAGAAGGCACAUGAGGAUCACCCAUGUGAAUACAAUGC”, for which the “apparent Kd” value reads like this: under setting [1], 20.9 nM; under setting [2], 116 nM.

On to “CCAGGCUUCGAGAAGGACAUGAGGAUCACCCAUGUGCGUGUAAAACAGCCGUGAGGCUGCAUCAUGUAGGAUAUCGGAGUCUGC”, for which the “apparent Kd” value was 293 nM under setting [1] and 88.9 nM under setting [2].

For “UGUGUGAGACAGGAUAUGCCGGAUGAAUUGCUGGUAGAAGGGUCUACAUGAGGAUCACCCAUGUGGCCGGUUGG”, the “apparent Kd” value by setting is: under setting [1], 16.8 nM; under setting [2], 24.8 nM.

Consider “UCGGCCGCCGUGAGGAUAUGCCCGCGCGCCCGCGGGCAGAAGGCACAUGAGGAUCACCCAUGUCCCGCGGCACU”, for which the “apparent Kd” value under setting [1] stood at 15.4 nM and the “apparent Kd” value under setting [2] was 27.4 nM.

“CUCAUGUCAGGAUAUCAGUAGUAAAAAAAUAAAAUUACUACUGAGAAGGGACAUGAGGAUCACCCAUGUCCGGG”: the “apparent Kd” value under setting [1] amounted to 20.4 nM and the “apparent Kd” value under setting [2] came to 18.4 nM.

For the sequence “AUAUUGUGAGGAUAUGAACUUAGUAUCGAAAGAUACUAUGUUCAGAAGGCACAUGAGGAUCACCCAUGUUUCUC”, the “apparent Kd” value reads like this: under setting [1], 81.7 nM; under setting [2], 569 nM.

For the sequence “UGGUACAUGGGAGGAUAUCCUCAAGACAUGAGGAUCACCCAUGUAAAUUAUAAGCCGAAAGGCAUGGAGAAGGCCCAUGUACCU”, the “apparent Kd” value turned out to be 96.3 nM under setting [3] and 20.2 nM under setting [4].

Regarding “CAGCUCUGAGGAUAUCCAUCCUCCUACAUGAGGAUCACCCAUGUUUCCCUCUGGGUUUUCGGAGAAGGCAGUUUUU”, the “apparent Kd” value under setting [1] was found to be 248 nM and the “apparent Kd” value under setting [2] came out at 425 nM.

As for “AAAAAGGUAGGAUAUACGAGGAGAAAUAAUAAAUAAAUAAAACAUGAGGAUCACCCAUGUAGAAGGACCAAAAA”, the “apparent Kd” value amounted to 26.1 nM under setting [1] and 26.8 nM under setting [2].

“GCGUUGAACGAGAAGGCCAAUACAUGAGGAUCACCCAUGUUAAGUUGUUUUGGAGGAUAUCGAACACAUUCAAUAUUGCAACGC”: the “apparent Kd” value under setting [1] was 6.06 nM and the “apparent Kd” value under setting [2] is 5.65 nM.

Turning to “AUCAGCACGUGAGGAUAUGCGUUACUGCGAAAGCAGUACGGUAAGAUCACAUGAGGAUCACCCAUGUAGAAGGCACGAGCUGAU”, the “apparent Kd” value is, setting by setting: under setting [1], 16.6 nM; under setting [2], 36.9 nM.

For the sequence “AAGACAUGAGGAUCACCCAUGUAAAGACCGGUCGAUCAAGGUGAGGAUAUACAAUAAUUGAUAGGGUAGAAGGCACUGGGUUGA”, the “apparent Kd” value reads like this: under setting [3], 286 nM; under setting [4], 148 nM.

Consider “AGCUAGUCAGGAUAUACGUACAUGUCAUUAGACGUGAAGGGACAUGAGGAUCACCCAUGUAGAAGGGACUAGCU”, for which the “apparent Kd” value by setting is: under setting [1], 37.6 nM; under setting [2], 139 nM.

Turning to “GUAGCAUACGGAGGAUAUCCAUACCGGAAACGGACAUGAGGAUCACCCAUGUGGCGAAAGCCUUGGGAGAAGGCCGUAUGCUAC”, the “apparent Kd” value is, setting by setting: under setting [3], 4.63 nM; under setting [4], 3.67 nM.

Turning to “AAAAAACAUGAGGAUCACCCAUGUAAAAAAAUCACAGGAUAUAAGGUCGCGAAAGCGACCUUAGAAGGGUGAUCCU”, the “apparent Kd” value was determined as 20.1 nM under setting [3] and 20.1 nM under setting [4].

For the sequence “UAUAUAUAGUAAGGAUAUGUAUUUAGUUUAUAAACAGAAGGUACUGACAUGAGGAUCACCCAUGUUUUAGUGUGGGCAUGUAGA”, the “apparent Kd” value worked out at 87.7 nM under setting [1] and 127 nM under setting [2].

For the sequence “ACCUUACAUGAGGAUCACCCAUGUCAGGAUAUCUCGGGCGGCUGAGGACCAGCCGCCCAGAGAAGGGACGAGGA”, the “apparent Kd” value reads like this: under setting [1], 14.7 nM; under setting [2], 15.3 nM.

For “GGGUGGCGUAGAGGAUAUGUGUUACAUGAGGAUCACCCAUGUGCAUAUGAUGUUCGUGUGUGUGCAUAGAAGGCUACGUCGCUA”, the “apparent Kd” value reads like this: under setting [3], 28.3 nM; under setting [4], 24.3 nM.

Take “UGGUUGUGUGUUAGGAUAUGGUCUGGUGUUUCGGGCUAGAAGGGACAUGAGGAUCACCCAUGUGGCUGGCGGGU”: the “apparent Kd” value reads like this: under setting [1], 127 nM; under setting [2], 126 nM.

For “UUGGACGUCGUAGGAUAUGUAGAAUAUUCCUACAUGAGGAUCACCCAUGUUGACAUGGAAGAAGGACAGAAGGACGAUGUCCAU”, the “apparent Kd” value runs as follows: under setting [3], 6.97 nM; under setting [4], 5.37 nM.

“CCGGCCGCCGUGAGGAUAUGCCCGCGCGCCCGCGGGCAGAAGGCACAUGAGGAUCACCCAUGUCCUGCGGUCCC”: the “apparent Kd” value by setting is: under setting [1], 20.1 nM; under setting [2], 119 nM.

With “UAUAUAUAGUAAGGAUAUGUAAUUAUUUUACAAACAGAAGGUACUGACAUGAGGAUCACCCAUGUUUUAGUGUGGGCAUGUAGA”, the “apparent Kd” value under setting [1] amounted to 47.3 nM and the “apparent Kd” value under setting [2] worked out at 54.4 nM.

On to “GGAGCACACAUUAACAUGAGGAUCACCCAUGUCAAAAGACAUGAGGAUAUGGAUCCGAAAAGGACCCAGAAGGCAUGGUGCUCC”, for which the “apparent Kd” value runs as follows: under setting [3], 427 nM; under setting [4], 21.8 nM.

In the case of “ACACAUGUCCGAGGAUAUCUGAGAUCAUUUUCAAGAGAAGGCGGACAUGAGGAUCACCCAUGUCUCUCCUCAUCAACUCCAAAU”, the “apparent Kd” value by setting is: under setting [1], 8.06 nM; under setting [2], 49.2 nM.

On to “AACAGUACAGGAUAUACAUGAGGAUCACCCAUGUGAAGAAUAAGUGGCGUACCACAAAGUAGAAGGGUACUGGA”, for which the “apparent Kd” value is, setting by setting: under setting [1], 29.3 nM; under setting [2], 120 nM.

For the sequence “AUCAGCACGUCAGGAUAUACGUCACUGCGUCAGCAGUGUGGUAAGAUCACAUGAGGAUCACCCAUGUAGAAGGGACGAGCUGAU”, the “apparent Kd” value came out at 14.1 nM under setting [1] and 317 nM under setting [2].

Consider “AAAGUCUAUUGAGGAUAUCGUUAUCAAAGAUAAUGAGAAGGCAAACAAUCAUGAGGACAUGAGGAUCACCCAUGUUGUGACCAU”, for which the “apparent Kd” value reads like this: under setting [3], 22.3 nM; under setting [4], 13.4 nM.

Regarding “GCAAUCGCAUGAGGAUAUGCUGGAGUUUAGACAGCAGAAGGCAUGUCAUAAGACAUGAGGAUCACCCAUGUAGUUACAAUGGCA”, the “apparent Kd” value amounted to 41 nM under setting [3] and 11.9 nM under setting [4].
